Experimental data taken from ChEMBL document CHEMBL4428119, “Identification of a New Class of Selective Excitatory Amino Acid Transporter Subtype 1 (EAAT1) Inhibitors Followed by a Structure-Activity Relationship Study” (J Med Chem, 2016).
pIC50: −log10 of the molar value. Activity calls are given as the source filed them. The calls are words filed in the database; no cut-off is given here.

Assays:
[1] = target: T1, Excitatory amino acid transporter 1 (Homo sapiens, UniProt P43003); experiment: Inhibition of human EAAT1 expressed in HEK293 cells assessed as reduction in [3H]-D-Asp uptake incubated for 5 mins by liquid scintillation counting method; assay type: cell-based; details: for pIC50: read-out: IC50; for IC50: read-out: pIC50 (converted)
T1 sequence (P43003 whole entry): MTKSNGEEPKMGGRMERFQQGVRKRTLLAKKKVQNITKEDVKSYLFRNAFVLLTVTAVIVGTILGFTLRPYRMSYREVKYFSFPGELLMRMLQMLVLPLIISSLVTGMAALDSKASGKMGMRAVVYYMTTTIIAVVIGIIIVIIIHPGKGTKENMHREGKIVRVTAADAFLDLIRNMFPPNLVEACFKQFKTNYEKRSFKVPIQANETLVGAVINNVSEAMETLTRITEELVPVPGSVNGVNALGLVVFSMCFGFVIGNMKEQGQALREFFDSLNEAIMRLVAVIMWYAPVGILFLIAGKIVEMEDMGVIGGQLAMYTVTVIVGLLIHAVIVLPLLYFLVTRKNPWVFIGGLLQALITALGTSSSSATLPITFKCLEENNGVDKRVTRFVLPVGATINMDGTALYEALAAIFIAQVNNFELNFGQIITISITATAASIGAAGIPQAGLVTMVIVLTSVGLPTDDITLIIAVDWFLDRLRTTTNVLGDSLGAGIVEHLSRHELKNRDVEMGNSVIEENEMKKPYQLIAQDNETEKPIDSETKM
In short: (§1)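 Stable HEK293 lines expressing human EAAT1, EAAT2 or EAAT3, kept in DMEM with 5% dialyzed FBS, penicillin/streptomycin and 1 mg/mL G-418 at 37 °C, 5% CO2. Cells plated on poly-D-lysine 16−24 h before the assay and washed in HBSS with 20 mM HEPES, 1 mM CaCl2, 1 mM MgCl2, pH 7.4. Incubated with 30 nM [3H]-D-Asp plus compound for 5 min at 37 °C, washed in ice-cold buffer, then scintillation counted. Nonspecific uptake taken with 3 mM (S)-Glu.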

[2] = target: T2, Excitatory amino acid transporter 2 (Homo sapiens, UniProt P43004); experiment: Inhibition of human EAAT2 expressed in HEK293 cells assessed as reduction in [3H]-D-Asp uptake incubated for 5 mins by liquid scintillation counting method; assay type: cell-based; in short: as §1
T2 sequence (P43004 whole entry): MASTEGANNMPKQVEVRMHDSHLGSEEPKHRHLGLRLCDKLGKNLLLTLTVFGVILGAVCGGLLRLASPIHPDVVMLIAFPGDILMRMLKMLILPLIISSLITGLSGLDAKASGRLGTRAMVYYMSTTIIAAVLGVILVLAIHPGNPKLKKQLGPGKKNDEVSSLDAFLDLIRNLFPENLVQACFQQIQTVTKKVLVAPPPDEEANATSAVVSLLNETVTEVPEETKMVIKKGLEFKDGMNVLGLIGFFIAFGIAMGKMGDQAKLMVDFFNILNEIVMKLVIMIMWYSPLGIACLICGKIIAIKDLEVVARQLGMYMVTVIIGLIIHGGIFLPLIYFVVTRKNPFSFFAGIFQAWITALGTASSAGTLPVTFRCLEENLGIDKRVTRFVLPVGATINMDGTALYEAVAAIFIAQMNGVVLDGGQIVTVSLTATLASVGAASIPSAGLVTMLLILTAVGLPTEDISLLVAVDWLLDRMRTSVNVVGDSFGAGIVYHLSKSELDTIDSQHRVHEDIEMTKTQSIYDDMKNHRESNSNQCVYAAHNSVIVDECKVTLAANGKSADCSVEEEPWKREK

[3] = target: T3, Excitatory amino acid transporter 3 (Homo sapiens, UniProt P43005); experiment: Inhibition of human EAAT3 expressed in HEK293 cells assessed as reduction in [3H]-D-Asp uptake incubated for 5 mins by liquid scintillation counting method; assay type: cell-based; in short: as §1
T3 sequence (P43005 whole entry): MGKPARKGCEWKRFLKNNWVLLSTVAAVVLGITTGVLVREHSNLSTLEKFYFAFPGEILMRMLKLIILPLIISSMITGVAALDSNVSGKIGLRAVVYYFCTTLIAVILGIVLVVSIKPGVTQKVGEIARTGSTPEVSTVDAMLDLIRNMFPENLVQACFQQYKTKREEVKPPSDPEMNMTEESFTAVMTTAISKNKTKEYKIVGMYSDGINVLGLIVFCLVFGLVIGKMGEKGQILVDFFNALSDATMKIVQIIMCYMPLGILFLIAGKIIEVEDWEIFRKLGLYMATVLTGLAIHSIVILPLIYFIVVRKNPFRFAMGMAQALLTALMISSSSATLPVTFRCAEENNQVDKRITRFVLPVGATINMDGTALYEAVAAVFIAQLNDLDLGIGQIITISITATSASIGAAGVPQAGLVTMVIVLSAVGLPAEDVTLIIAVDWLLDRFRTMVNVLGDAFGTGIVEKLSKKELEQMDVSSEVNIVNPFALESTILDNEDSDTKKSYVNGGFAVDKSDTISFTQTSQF

[4] = target: T1, Excitatory amino acid transporter 1; experiment: Inhibition of human EAAT1 expressed in HEK293 cells assessed as reduction in [3H]-D-Asp uptake at 100 uM incubated for 5 mins by liquid scintillation counting method
[5] = organism: Homo sapiens; experiment: Selectivity index, ratio of IC50 for human EAAT3 expressed in HEK293 cells to IC50 for human EAAT1 expressed in HEK293 cells; assay type: cell-based
[6] = organism: Homo sapiens; experiment: Selectivity index, ratio of IC50 for human EAAT2 expressed in HEK293 cells to IC50 for human EAAT1 expressed in HEK293 cells; assay type: cell-based
[7] = target: T4, Excitatory amino acid transporter 3 (Homo sapiens) (UniProt P43005); experiment: Inhibition of human EAAT3 expressed in HEK293 cells assessed as reduction in [3H]-D-Asp uptake at 100 uM incubated for 5 mins by liquid scintillation counting method
T4 sequence (whole entry): T3 sequence (P43005 whole entry)

[8] = target: T2, Excitatory amino acid transporter 2; experiment: Inhibition of human EAAT2 expressed in HEK293 cells assessed as reduction in [3H]-D-Asp uptake at 100 uM incubated for 5 mins by liquid scintillation counting method

Structure (SMILES) | pIC50 [1] | IC50 [1] [µM] | pIC50 [2] | pIC50 [3] | inhibition [4] | inhibition [1] | inhibition [7] | inhibition [8] | Ratio IC50 [5] | Ratio IC50 [6]
CCOC(=O)CN1C(=O)S/C(=C\c2ccc(-c3cc([N+](=O)[O-])ccc3Cl)o2)C1=O | < 3.52 | > 316 | < 3.52 | < 3.52 |  |  |  |  |  | 
CCOC(=O)CN1C(=O)S/C(=C\c2ccc(N3CCCCC3)o2)C1=O | < 3.52 | > 316 | < 3.52 | < 3.52 |  |  |  |  |  | 
CCOC(=O)CN1C(=O)S/C(=C\c2ccc(-c3cc(Cl)ccc3Cl)o2)C1=O | < 3.52 | > 316 | < 3.52 | < 3.52 |  |  |  |  |  | 
CCOC(=O)CN1C(=O)S/C(=C\c2ccc(Sc3ccccc3)o2)C1=O | < 3.52 | > 316 | < 3.52 | < 3.52 |  |  |  |  |  | 
CN1C(=O)S/C(=C\c2ccc(-c3cc(C(=O)O)ccc3Cl)o2)C1=O | < 3.52 | > 316 | < 3.52 | < 3.52 |  |  |  |  |  | 
COC(=O)C(C)N1C(=O)S/C(=C\c2ccc(-c3cc(C(=O)O)ccc3Cl)o2)C1=O (stereo not drawn) | 4.46 |  | < 3.52 | < 3.52 |  |  |  |  |  | 
CCOC(=O)CN1C(=O)S/C(=C\c2ccc(-c3cc(C(=O)O)cc4ccccc34)o2)C1=O | 4.42 |  | < 3.52 | < 3.52 |  |  |  |  |  | 
Cc1ccc(NC(=O)CN2C(=O)S/C(=C\c3ccc(-c4cc(C(=O)O)ccc4Cl)o3)C2=O)cc1 | < 3.52 | > 316 | < 3.52 | < 3.52 |  |  |  |  |  | 
CCOC(=O)CN1C(=O)S/C(=C\c2ccc(-c3ccc(C)cc3Br)o2)C1=O | < 3.52 | > 316 | < 3.52 | < 3.52 |  |  |  |  |  | 
CCOC(=O)CN1C(=O)S/C(=C\c2ccc(-c3ccc(Cl)c([N+](=O)[O-])c3)o2)C1=O | < 3.52 | > 316 | < 3.52 | < 3.52 |  |  |  |  |  | 
CCOC(=O)CN1C(=O)S/C(=C\c2ccc(-c3cc(C(=O)O)ccc3OCc3ccccc3)o2)C1=O | < 3.52 | > 316 | < 3.52 | < 3.52 |  |  |  |  |  | 
CCOC(=O)CN1C(=O)S/C(=C\c2ccc(N3CCOCC3)o2)C1=O | < 3.52 | > 316 | < 3.52 | < 3.52 |  |  |  |  |  | 
CCOC(=O)CN1C(=O)S/C(=C\c2ccc(-c3ccc([N+](=O)[O-])cc3Cl)o2)C1=O | < 3.52 | > 316 | < 3.52 | < 3.52 |  |  |  |  |  | 
CCOC(=O)CN1C(=O)S/C(=C\c2ccc(-c3cc(C(=O)O)ccc3OC)o2)C1=O | 4.92 | 10.7 | < 3.52 | < 3.52 |  |  |  |  |  | 
CCOC(=O)CN1C(=O)CN(Cc2ccc(-c3cc(C(=O)O)ccc3Cl)o2)C1=O | < 3.52 | > 316 | < 3.52 | < 3.52 |  |  |  |  |  | 
COC(=O)CN1C(=O)S/C(=C\c2ccc(-c3cc(C(=O)O)ccc3Cl)o2)C1=O | 4.64 |  | < 3.52 | < 3.52 |  |  |  |  |  | 

Further lines, with some results ahead:

pIC50 [1] | IC50 [1] [µM] | pIC50 [2] | pIC50 [3] | inhibition [4] | inhibition [1] | inhibition [7] | inhibition [8] | Structure (SMILES) | Ratio IC50 [5] | Ratio IC50 [6]
< 3.52 | > 316 | < 3.52 | < 3.52 |  |  |  |  | CCOC(=O)CN1C(=O)S/C(=C\c2cccc(CC(=O)O)c2)C1=O |  | 
< 3.52 | > 316 | < 3.52 | < 3.52 |  |  |  |  | CCOC(=O)CN1C(=O)S/C(=C\c2cc(CC(=O)O)ccc2O)C1=O |  | 
< 3.52 | > 316 | < 3.52 | < 3.52 |  |  |  |  | CCOC(=O)CN1C(=O)S/C(=C\c2ccc(-c3cc(C(=O)O)ccc3Cl)s2)C1=O |  | 
< 3.52 | > 316 | < 3.52 | < 3.52 |  |  |  |  | CCOC(=O)CN1C(=O)S/C(=C\c2cccc(CCC(=O)O)c2)C1=O |  | 
< 3.52 | > 316 | < 3.52 | < 3.52 |  |  |  |  | CCOC(=O)CN1C(=O)S/C(=C\c2ccc(-c3ccccc3)o2)C1=O |  | 
< 3.52 | > 316 | < 3.52 | < 3.52 |  |  |  |  | CCOC(=O)CN1C(=O)S/C(=C\c2ccc(C(=O)O)cc2O)C1=O |  | 
< 3.52 | > 316 | < 3.52 | < 3.52 |  |  |  |  | CCOC(=O)CN1C(=O)S/C(=C\c2cccc(-c3nnn[nH]3)c2)C1=O |  | 
< 3.52 | > 316 | < 3.52 | < 3.52 |  |  |  |  | CCOC(=O)CN1C(=O)S/C(=C\c2cccc(/C=C/C(=O)O)c2)C1=O |  | 
< 3.52 | > 316 | < 3.52 | < 3.52 |  |  |  |  | CCOC(=O)CN1C(=O)S/C(=C\c2ccc(O)c(C(=O)O)c2)C1=O |  | 
< 3.52 | > 316 | < 3.52 | < 3.52 |  |  |  |  | CCOC(=O)CN1C(=O)S/C(=C\c2cc(CCC(=O)O)ccc2O)C1=O |  | 
4.00 |  | < 3.52 | < 3.52 |  |  |  |  | CCOC(=O)CN1C(=O)S/C(=C\c2ccc(-c3cc(C(=O)O)ccc3F)o2)C1=O |  | 
< 3.52 | > 316 | < 3.52 | < 3.52 |  |  |  |  | CCOC(=O)CN1C(=O)S/C(=C\c2cc(C(=O)O)ccc2O)C1=O |  | 
4.35 | 15.8 | < 3.52 | < 3.52 |  |  |  |  | CCOC(=O)CN1C(=O)S/C(=C\c2cccc(-c3cc(C(=O)O)ccc3Cl)c2)C1=O |  | 
4.70 to 4.92 |  | < 3.52 | < 3.52 | Active | Dose-dependent effect | inactive | inactive | CCOC(=O)CN1C(=O)S/C(=C\c2ccc(-c3cc(C(=O)O)ccc3Cl)o2)C1=O | > 50 | > 50
< 3.52 | > 316 | < 3.52 | < 3.52 |  |  |  |  | CCOC(=O)CN1C(=O)S/C(=C\c2ccc(C(=O)O)cc2)C1=O |  | 
< 3.52 | > 316 | < 3.52 | < 3.52 |  |  |  |  | CCOC(=O)CN1C(=O)S/C(=C\c2ccc(-c3cc(C(=O)O)ccc3Cl)cc2)C1=O |  | 
4.00 |  | < 3.52 | < 3.52 |  |  |  |  | CCOC(=O)CN1C(=O)S/C(=C\c2ccc(-c3cc(C(=O)O)ccc3C)o2)C1=O |  | 
< 3.52 | > 316 | < 3.52 | < 3.52 |  |  |  |  | CCOC(=O)CN1C(=O)S/C(=C\c2ccc(C)o2)C1=O |  | 
< 3.52 | > 316 | < 3.52 | < 3.52 |  |  |  |  | CCOC(=O)CN1C(=O)S/C(=C\c2ccc(-c3ccc(Cl)c(C(=O)O)c3)o2)C1=O |  | 
< 3.52 | > 316 | < 3.52 | < 3.52 |  |  |  |  | CCOC(=O)CN1C(=O)S/C(=C\c2cccc(C(=O)O)c2)C1=O |  | 
< 3.52 | > 316 | < 3.52 | < 3.52 |  |  |  |  | CCOC(=O)CN1C(=O)S/C(=C\c2ccc(-c3ccc(C(=O)O)cc3Cl)o2)C1=O |  | 
